Published values collected from several papers.
Lines come from different studies, so protocols differ. ≈ marks a conversion by molar mass, not a printed value.

| Structure (SMILES) | test | test system | conditions | endpoint | result |
| --- | --- | --- | --- | --- | --- |
| CC[C@H](C)[C@H](NC(=O)[C@H](C)NC(=O)CNC(=O)[C@H](Cc1ccccc1)NC(=O)[C@H](CC(N)=O)NC(=O)[C@H](CC(N)=O)NC(=O)[C@H](CO)NC(=O)[C@H](CO)NC(=O)[C@H](Cc1c[nH]cn1)NC(=O)[C@@H](NC(=O)[C@H](CC(C)C)NC(=O)[C@H](Cc1ccccc1)NC(=O)[C@H](CC(N)=O)NC(=O)[C@H](C)NC(=O)[C@H](CC(C)C)NC(=O)[C@H](CCCNC(=N)N)NC(=O)[C@H](CCC(N)=O)NC(=O)[C@@H](NC(=O)[C@H](C)NC(=O)[C@@H]1CSSC[C@H](NC(=O)[C@@H](N)CCCCN)C(=O)N[C@@H](CC(N)=O)C(=O)N[C@@H]([C@@H](C)O)C(=O)N[C@@H](C)C(=O)N[C@@H]([C@@H](C)O)C(=O)N1)[C@@H](C)O)C(C)C)C(=O)N[C@@H](CC(C)C)C(=O)N[C@@H](CO)C(=O)N[C@@H](CO)C(=O)N[C@H](C(=O)N[C@@H](CC(N)=O)C(=O)N[C@H](C(=O)NCC(=O)N[C@@H](CO)C(=O)N[C@@H](CC(N)=O)C(=O)N[C@H](C(=O)N[C@@H](Cc1ccc(O)cc1)C(N)=O)[C@@H](C)O)C(C)C)[C@@H](C)O | – | PBS | 1 h, pH 7.4 | thermodynamic solubility | 37 µg/mL |
| N#Cc1ccc(C[C@H](Nc2c(Nc3ccc(Br)cc3)c(=O)c2=O)C(=O)N2CCc3ccccc32)cc1 | – | aqueous buffer | 2 h, pH 7.4, 37 °C | kinetic solubility | 9.2 µM (≈ 4.98 µg/mL) |
| CCN(CC)CCNC(=O)c1cc(S(C)(=O)=O)cnc1OC | – | PBS | 2 h, pH 7.4, 25 °C | kinetic solubility | 393 µM (≈ 129 µg/mL) |
| N#Cc1ccc(C[C@H](Nc2nnc(-c3ccc(Br)cc3)o2)C(=O)N2CCc3ccccc32)cc1 | – | aqueous buffer | 2 h, pH 7.4, 37 °C | kinetic solubility | 1.8 µM (≈ 0.926 µg/mL) |
| C=CCn1c(=O)c2cnc(Nc3ccc(N4CCN(C)CC4)cc3)nc2n1-c1ccc2c(n1)[C@@](O)(CC)CC2 | – | PBS | pH 7.4 | thermodynamic solubility | 2130 µM |
| Cc1ccccc1CN1C(=O)C2=C(CCN(Cc3ccccc3)C2)N2CCN=C12 | shake flask | aqueous buffer | pH 6 | solubility | 260 µg/mL (≈ 673 µM) |
| O=[N+]([O-])c1ccc(Nc2ncnc3ccc(-c4cccc(N5CCOCC5)c4)cc23)cc1C(F)(F)F | – | aqueous buffer | pH 7.4, 25 °C | thermodynamic solubility | < 0.4 µM |
| CO[C@H]1C[C@@H]2CC[C@@H](C)[C@@](O)(O2)C(=O)C(=O)N2CCCC[C@H]2C(=O)O[C@H]([C@H](C)C[C@@H]2CC[C@@H](O)[C@H](OC)C2)CC(=O)[C@H](C)/C=C(\C)[C@@H](O)[C@@H](OC)C(=O)[C@H](C)C[C@H](C)/C=C/C=C/C=C/1C | – | aqueous buffer | 18 h, pH 7.4 | thermodynamic solubility | 6 µM |
| O=C(Nc1ccc(OC(F)(F)F)cc1)N[C@H]1CC[C@H](Oc2ccc(C(=O)O)cc2)CC1 | – | simulated gastric fluid | 15 min, pH 1, 37 °C, acidic | solubility | 0.0023 µg/mL (≈ 0.00525 µM) |
| Fc1ccccc1Nc1nc(-c2ccncc2)nc2c1CNCC2 | – | PBS | 24 h, pH 7.4 | thermodynamic solubility | 596 µM |
| CCCCCCCCCCCCCCCC(=O)NCCO | – | water | 12 h, 37 °C | thermodynamic solubility | < 16 µg/mL |
| N#Cc1ccc(C[C@H](Nc2c(Nc3ccc(F)cc3)c(=O)c2=O)C(=O)N2CCc3ccccc32)cc1 | – | aqueous buffer | 2 h, pH 7.4, 37 °C | kinetic solubility | 11.8 µM (≈ 5.67 µg/mL) |
| Clc1ccc(Nc2ncnc3ccc(-c4cccc(N5CCOCC5)c4)cc23)cc1 | – | aqueous buffer | pH 7.4, 25 °C | thermodynamic solubility | < 0.4 µM |
| CCCCCCCCCCCCCCCC(=O)NCCOC(=O)C[C@@H](CN)CC(C)C | – | water | 12 h, 37 °C | thermodynamic solubility | 3460 µg/mL |
| N#Cc1ccc(C[C@H](Nc2nnc(-c3ccc(F)cc3)o2)C(=O)N2CCc3ccccc32)cc1 | – | aqueous buffer | 2 h, pH 7.4, 37 °C | kinetic solubility | 4.8 µM (≈ 2.18 µg/mL) |
| Cc1nccn1CC1CCc2c(c3ccccc3n2C)C1=O (stereo not shown) | – | PBS | 2 h, pH 7.4, 25 °C | kinetic solubility | 110 µM (≈ 32.3 µg/mL) |
